Measurements from different studies.
Protocols differ between the studies behind these lines.
CNR2: Cannabinoid receptor 2 (CNR2, Homo sapiens, UniProt P34972)
CASR: Extracellular calcium-sensing receptor (CASR, Homo sapiens, UniProt P41180)
F10: Coagulation factor X (F10, Homo sapiens, UniProt P00742)

With `CCCCCc1cc(O)c2c(c1)OC(C)(C)[C@@H]1CC[C@@H](C)C=C21` the Ki was 28 nM (CNR2; ligand displacement; radioligand; cell membranes).
For `CCC(CC)(NC(=O)c1ccc(C2CC2)c(Cc2ccc(F)cc2)n1)C(=O)NCCOCCOCCNC(=O)c1ccc2c(c1)C1(OC2=O)c2ccc(N(C)C)cc2[Si](C)(C)c2cc(N(C)C)ccc21`, the Ki was 676 nM (CNR2; ligand displacement; radioligand; cell membranes).
`CNC(=O)c1ccc(-c2cnn3ccc(C(=O)N(C)c4ccc(Cl)c(C(=O)O)c4)cc23)cc1` has an IC50 of > 30000 nM (Histamine H3 receptor (HRH3, Homo sapiens, UniProt Q9Y5N1); cell-free assay).
With `C[C@@H](NCCCc1cccc(C(F)(F)F)c1)c1cccc2ccccc12` the EC50 was 71 nM (CASR; G protein activation; agonist; BRET).
`C=C1CC/C=C(\C)CC[C@@H]2[C@@H]1CC2(C)C` has a Ki of > 10000 nM (CNR2; ligand displacement; radioligand; cell membranes).
`CNC(C)Cc1ccc2c(c1)OCO2` (stereo not shown) gave a Ki of 1900 nM (Solute carrier family 22 member 2 (SLC22A2, Homo sapiens, UniProt O15244); transporter uptake; inhibitor).
For `CC(=O)N[C@H]1C/C=C/COc2ccc(cc2)C[C@@H](C(=O)N[C@@H](CCCNC(=N)N)C(=O)c2nc3ccccc3s2)NC(=O)[C@H](CC(C)C)NC1=O`, the IC50 was 8810 nM (F10; enzyme activity; inhibitor; absorbance; with preincubation).
`CC(C)C[C@@H]1NC(=O)[C@H](C(C)(C)C)NC(=O)[C@H](Cc2ccc(O)cc2)NC(=O)[C@@H]2CCCN2C(=O)[C@H](CCCCN)NC(=O)[C@H](CCCNC(=N)N)NC1=O` gave a Ki of > 100000 nM (Neurotensin receptor type 1 (Ntsr1, Rattus norvegicus, UniProt P20789); ligand displacement; flow cytometry).
For `CC(NCc1cccc(-n2cccn2)c1)c1csc2ccccc12` (stereo not shown), the EC50 was 444 nM (CASR; G protein activation; agonist; BRET).
`CC(=O)N[C@H]1Cc2ccc(cc2)OCCCC[C@@H](C(=O)N[C@@H](CCCNC(=N)N)C(=O)c2nc3ccccc3s2)NC(=O)[C@H](CC(C)C)NC1=O` gave an IC50 of 2650 nM (F10; enzyme activity; inhibitor; absorbance; with preincubation).
